High-throughput results as filed in PubChem.
Sampled rows, rich in hits. Any-hit rate of the full collection: about 3.3%.
PglD DTNB = blocks C. jejuni PglD acetyltransferase activity; purified PglD enzyme, DTNB colorimetric CoA detection; inhibition, % at 12.5 µM; 360,000 tested, 0.098% active; AID 602405; in the data active = inhibition above about 16%, passing the limit was not always enough; inconclusive = no clear call, values can overlap the other calls
Statin myotox sup = protects C2C12 myotubes from simvastatin toxicity; rescue of ATP level, % at 7.49 µM; AID 602340; ATP luminescence, 48 h; scaled: DMSO 0, geranylgeraniol control 100; 330,000 tested, 0.78% active;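 active = mean ATP rescue above about 67%, or every replicate alone reaching that limit, limit read from the data, passing the limit was not always enough; inconclusive = no clear call, values can overlap the other calls; inactive = mean under the limit and some replicate under it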;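 also: myotubes were challenged with 10 µM simvastatin during compound exposure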
DENV2 CPE rescue = inhibitors of DENV2 cytopathic effect; DENV2-infected cells, cytopathic effect rescue, plate reader; 350,000 tested, 1.7% active; CPE inhibition, % at 9.99 µM; in the data active = CPE inhibition above about 20%, passing the limit was not always enough; inconclusive = no clear call, values can overlap the other calls; tested in BHK-21 cells
Xi reactivation = X-chromosome reactivation activator; XiGFP mouse fibroblasts, % GFP-positive cells imaging, 3 d; cells co-treated with 5-aza-dC sensitizer; scaled so ellipticine positive control = 100%; activation, % at 7.58 µM; 360,000 tested, 0.055% active; AID 743238;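 active = mean normalized replicate activation at least 10% and every replicate at or above 10%; inconclusive = only one of the two criteria met; inactive = mean below 10% and not all replicates reach 10%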
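System: XiGFP fibroblasts, SV40-immortalized. Medium: DMEM plus 5-aza-dC sensitizer. Doses: single point. Timing: 3 d treatment, 15 min room-temperature fixation. Control set: ellipticine 6 µM.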
FGF22 binding = binders of recombinant human FGF22 by thermal shift; activity (Tm shift, normalised), % at 9.99 µM; Q9HCT0; 340,000 tested, 1.5% active; SYPRO orange fluorescence; percent of sucrose octasulfate shift, DMSO zero;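 active = mean Tm shift, scaled 0 neutral to 100 positive control, at about 1.3% or above, every replicate too, limit read from the data; inconclusive = no clear call, values can overlap the other calls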
Target sequence (Q9HCT0 whole entry, looked up): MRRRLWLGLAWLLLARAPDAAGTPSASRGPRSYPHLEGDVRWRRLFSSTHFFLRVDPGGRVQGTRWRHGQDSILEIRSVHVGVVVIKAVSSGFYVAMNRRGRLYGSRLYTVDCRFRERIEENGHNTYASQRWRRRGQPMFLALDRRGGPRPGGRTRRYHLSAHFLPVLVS
E-selectin induc = induces E-selectin expression in human endothelial cells; P16581; HUVEC E-selectin immunofluorescence imaging; normalized: neutral wells 0, TNF-alpha wells 100; activation, % at 7.58 µM; 260,000 tested, 0.37% active;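 active = mean E-selectin-positive cell signal at least 10% of the positive control, reached in at least 60% of replicates, without over 20% cell loss; inconclusive = no rule given, readout overlaps actives, possibly toxicity-flagged; inactive = the rest, including those meeting only one limit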
Target sequence (P16581 whole entry, looked up): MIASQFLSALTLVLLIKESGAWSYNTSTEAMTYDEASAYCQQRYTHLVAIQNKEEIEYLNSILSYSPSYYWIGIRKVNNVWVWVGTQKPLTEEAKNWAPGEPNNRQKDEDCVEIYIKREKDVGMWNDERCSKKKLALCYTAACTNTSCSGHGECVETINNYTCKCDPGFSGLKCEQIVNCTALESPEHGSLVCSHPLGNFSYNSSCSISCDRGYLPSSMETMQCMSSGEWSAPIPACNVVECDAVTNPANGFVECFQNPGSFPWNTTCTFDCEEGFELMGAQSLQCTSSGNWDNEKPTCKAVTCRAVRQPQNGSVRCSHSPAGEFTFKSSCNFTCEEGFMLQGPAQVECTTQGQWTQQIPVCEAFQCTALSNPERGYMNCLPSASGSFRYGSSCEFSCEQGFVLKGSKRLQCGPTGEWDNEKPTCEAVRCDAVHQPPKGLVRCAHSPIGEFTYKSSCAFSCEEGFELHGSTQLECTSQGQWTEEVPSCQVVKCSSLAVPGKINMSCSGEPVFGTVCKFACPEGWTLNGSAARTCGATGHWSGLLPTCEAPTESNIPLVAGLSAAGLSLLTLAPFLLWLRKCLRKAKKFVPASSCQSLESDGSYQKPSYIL
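Test system – human umbilical vein endothelial cells (HUVEC), E-selectin induction · Input – 3,000 HUVEC seeded per well · Buffer or medium – EGM-2, gelatin · Compound dosing – single-point compound dose · Detection – immunofluorescence imaging · Measure – percent E-selectin-positive cells · Controls – TNF-alpha high, DMSO low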
Each line names hits and unclear results; the compound was inactive in the other large screens; ! = repeats disagree.

O=C(C[C@H]1C[C@@H]2c3cc(NC(=O)NC4CCCCC4)ccc3O[C@@H]2[C@@H](CO)O1)NCCc1ccccc1	DENV2 CPE rescue 37
COc1ccc(Nc2ccccc2N)cc1	E-selectin induc 37 (no result: PglD DTNB, Statin myotox sup)
O=C(NCCc1c[nH]c2ccccc12)c1ccccc1	none (no result: E-selectin induc)
Fc1ccc(CCNC(=S)Nc2ccc(F)c(Cl)c2)cc1	FGF22 binding 1.9 (no result: PglD DTNB, Statin myotox sup)
O=C(C[C@H]1CC[C@@H](NC(=O)Nc2ccc(F)cc2)[C@@H](CO)O1)NCc1cccc(F)c1	none
C[C@@H]1CN([C@@H](C)CO)C(=O)c2cccc(NC(=O)c3cnccn3)c2O[C@H]1CN(C)Cc1ccc2c(c1)OCO2	none
C[C@@H]1CN([C@H](C)CO)C(=O)c2cc(NS(=O)(=O)c3ccc(F)cc3)ccc2O[C@@H]1CN(C)Cc1ccc(-c2ccccc2)cc1	Statin myotox sup inconclusive
COc1ccc(-c2ccc([C@H]3[C@H](CO)N4C(=O)CNC[C@@H]34)cc2)cc1	none (no result: PglD DTNB, Statin myotox sup, FGF22 binding)
Cc1cc(C)nc(/N=C(\N)Nc2ccc(S(=O)(=O)Nc3nccc(C)n3)cc2)n1	FGF22 binding 43 (no result: E-selectin induc)
COc1ccc(NC(=O)c2ccc(NC(=O)CN3CCN(c4ccccc4OC)CC3)cc2)cc1	FGF22 binding 43.4
Cc1ccc(-c2ccc3c(c2)O[C@@H](CN(C)C(=O)Nc2ccc(F)cc2)[C@@H](C)CN([C@@H](C)CO)S3(=O)=O)cc1	DENV2 CPE rescue 30.4
CO[C@H]1CN(C)C(=O)c2ccc(NC(=O)Nc3ccc(C(F)(F)F)cc3)cc2OC[C@H](C)NC[C@@H]1C	DENV2 CPE rescue 68 (no result: PglD DTNB, Statin myotox sup)
Cc1ccc(C)c(S(=O)(=O)NCc2ccc(C(=O)N3CCCCC3C)cc2)c1 (configuration not stated)	Statin myotox sup 114.0 (no result: DENV2 CPE rescue, Xi reactivation, FGF22 binding, E-selectin induc)
O=C(C[C@H]1CC[C@@H](NC(=O)Nc2ccc3c(c2)OCO3)[C@H](CO)O1)NCc1ccc2c(c1)OCO2	none
CO[C@@H]1CN(C)C(=O)c2cc(NC(=O)C3CCOCC3)ccc2OC[C@@H](C)N(Cc2cccnc2)C[C@@H]1C	none
COC(=O)Cc1ccc(OC2(C)CCN(Cc3csc4ccccc34)C2)cc1 (configuration not stated)	DENV2 CPE rescue 26
N#CCC(=O)Nc1ccc(C(F)(F)F)cc1N1CCOCC1	FGF22 binding 43.5 (no result: PglD DTNB, Statin myotox sup, E-selectin induc)
CCOC(=O)C1CCCN(CCC(=O)Nc2cc(C)cc(C)c2)C1 (configuration not stated)	FGF22 binding 44 (no result: PglD DTNB, Statin myotox sup)
CC1(C)CC(=O)C2=C(C1)Nc1ccccc1NC2c1ccc(F)c(F)c1 (configuration not stated)	DENV2 CPE rescue 23
CCCC12CN3CC(C)(CN(C1)C3c1ccc([N+](=O)[O-])o1)C2=O (configuration not stated)	none
CCCC#Cc1ccc([C@@H]2[C@@H](CO)N3C(=O)CN(C(=O)NCCC)C[C@H]23)cc1	DENV2 CPE rescue inconclusive (no result: PglD DTNB, Statin myotox sup, FGF22 binding)
OC[C@@H]1[C@H](c2ccccc2)C2(CN(CC3CC3)C2)N1Cc1nccs1	none (no result: PglD DTNB, Statin myotox sup)
Cc1cc(C)cc(C(=O)NC(CC(N)=O)c2ccc(N3CCC(Br)CC3)c([N+](=O)[O-])c2)c1 (configuration not stated)	DENV2 CPE rescue inconclusive
Cc1[nH]c2ccccc2c1C(=O)CSC(=S)N1CCN(C)CC1	DENV2 CPE rescue 55 (no result: Statin myotox sup)
O=[N+]([O-])c1ccc2nc(-c3ccncc3)[nH]c2c1	none (no result: PglD DTNB, Statin myotox sup)
Cc1ccc(NS(=O)(=O)c2cccc(C(=O)NCC(c3cccs3)N(C)C)c2)cc1 (configuration not stated)	FGF22 binding 42.9 (no result: E-selectin induc)
Cc1csc(C)[n+]1CC(=O)c1ccccc1	none (no result: E-selectin induc)
C[C@H](CO)N1C[C@H](C)[C@H](CN(C)C(=O)NC2CCCCC2)OCCCC[C@H](C)Oc2ccc(NC(=O)C3CCCCC3)cc2C1=O	none
CCC(C(=O)NC(C)c1ccccc1)C(=O)NC(C)c1ccccc1 (configuration not stated)	none
C[C@@H]1CN([C@@H](C)CO)C(=O)Cc2cc(NC(=O)CCCCCC(=O)Nc3ccccc3N)ccc2O[C@@H]1CN(C)Cc1ccc(Cl)c(Cl)c1	none
CN1C(=O)c2cc(NC(=O)C3CCCCC3)ccc2OC[C@@H]2O[C@H](CC(=O)NC3CCCC3)CC[C@@H]21	none
c1ccc(CNc2nc(-c3ccccc3)nc3ccccc23)cc1	none (no result: E-selectin induc)
C[C@H](CO)N1C[C@H](C)[C@@H](CN(C)S(=O)(=O)c2ccc(Cl)cc2)OCCCC[C@H](C)Oc2ccc(NC(=O)Nc3ccc(C(F)(F)F)cc3)cc2C1=O	DENV2 CPE rescue 36 (no result: Statin myotox sup)
C[C@@H]1CN([C@@H](C)CO)C(=O)Cc2cc(NC(=O)CCCCCC(=O)Nc3ccccc3N)ccc2O[C@H]1CN(C)Cc1ccc(-c2ccccc2)cc1	Statin myotox sup 94, DENV2 CPE rescue 25 (no result: Xi reactivation, E-selectin induc)
CC1=CC(C)(C)N2C(=O)C3(C(C#N)=C(N)OC4=C3C(=O)CC(C)(C)C4)c3cccc1c32 (configuration not stated)	none (no result: PglD DTNB, Statin myotox sup, DENV2 CPE rescue, Xi reactivation, FGF22 binding)
O=S(=O)(NCC1OCCc2ccccc21)c1ccc(S(=O)(=O)N2CCOCC2)cc1 (configuration not stated)	none (no result: DENV2 CPE rescue, Xi reactivation, FGF22 binding, E-selectin induc)
C/C=C/c1ccc([C@@H]2[C@H](CO)N(C(=O)COC)[C@H]2CNC(=O)CC)cc1	none
COc1ccc2c3c(n(C)c2c1)[C@@H](CO)N(C(=O)c1cccc(F)c1)CC31CN(C(=O)c2cccc(F)c2)C1	DENV2 CPE rescue 34.2 (no result: PglD DTNB, Statin myotox sup)
CCC(=O)Nc1ccc2c(c1)C(=O)N(C)C[C@@H](OC)[C@@H](C)CN(C(=O)COC)[C@H](C)CO2	DENV2 CPE rescue 22
COc1ccc(S(=O)(=O)N(C)C[C@@H]2OCCCC[C@@H](C)Oc3ccc(NC(=O)CCC(F)(F)F)cc3C(=O)N([C@H](C)CO)C[C@@H]2C)cc1	none (no result: Statin myotox sup)
O=C(O)CCCCCN1C(=O)/C(=C\c2cn(-c3ccccc3)nc2-c2cccs2)SC1=S	DENV2 CPE rescue 59.6 (no result: E-selectin induc)
O=C(CNS(=O)(=O)c1ccccc1)N/N=C/c1ccc(O)cc1	FGF22 binding 43 (no result: PglD DTNB, Statin myotox sup)
C[C@@H]1CN([C@H](C)CO)C(=O)c2cc(NS(=O)(=O)c3ccc(F)cc3)ccc2O[C@@H](C)CCCCO[C@H]1CN(C)C(=O)Nc1ccc(F)cc1	none (no result: Statin myotox sup)
COc1ccc(OC)c(N=Nc2c(O)c3ccccc3[nH]c2=O)c1	FGF22 binding 43
COc1ccc2c3c(n(C)c2c1)[C@H](CO)N(Cc1ccccc1)CC31CCN(C(=O)C2CC2)CC1	none (no result: PglD DTNB, Statin myotox sup)
CN(C[C@@H]1N[C@H](CO)[C@H]1c1ccccc1)C(=O)c1ccccn1	none
COc1cc(F)ccc1-c1cc(C(=O)NCc2cccs2)[nH]n1	none
CN(C)CC(=O)Nc1ccc2c(c1)[C@H]1C[C@H](CC(=O)NCc3cc(F)ccc3F)O[C@H](CO)[C@H]1O2	none
O=C(C[C@H]1C[C@@H]2c3cc(NC(=O)NC4CCCCC4)ccc3O[C@@H]2[C@@H](CO)O1)NCC(F)(F)F	none
Cc1nn(C)c(C(=O)NNC(=S)NC2CCCCC2)c1Br	FGF22 binding 43 (no result: PglD DTNB, Statin myotox sup, E-selectin induc)
